# Source: ChEMBL document CHEMBL2417357, “Synthesis and antiprotozoal activities of benzyl phenyl ether diamidine derivatives” (Eur J Med Chem, 2013)
# Activity calls are given as the source filed them. The rule behind the calls is not given here.
# Tests used:
# [1] = tested on: Trypanosoma brucei rhodesiense; assay: Antitrypanosomal activity against Trypanosoma brucei rhodesiense STIB900 infected in NMRI mouse assessed as cured animal at 5 mg/kg, ip administered for 4 days; format: functional, organism-based; parameters: dose 5 mg/kg
# How it was run: (§1)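 Acute model in female NMRI mice infected with T. b. rhodesiense STIB900. Single daily doses given for four days, intraperitoneally or orally. Mice surviving 60 days post-infection without parasitaemia relapse counted as cured; result reported as cured/infected out of 4 mice per group, with mean survival in days.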
# L6 = assay: Cytotoxicity against rat L6 cells after 72 hrs by Alamar blue assay; format: cell-based; settings: L6, 72 h
# How it was run: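 Rat L6 myoblast cells; cytotoxic IC50 taken as the average of duplicate determinations.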
# [2] = tested on: Trypanosoma brucei rhodesiense; assay: Antitrypanosomal activity against Trypanosoma brucei rhodesiense STIB900 infected in NMRI mouse assessed as mean survival days at 5 mg/kg, ip administered for 4 days; format: functional; settings: route intraperitoneal
# How it was run: (§2)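 Female NMRI mice, acute infection model with T. b. rhodesiense STIB900. Compound given as a single daily dose for four days, intraperitoneally or orally. Cure means survival to 60 days post-infection without parasitaemia relapse. Mean survival recorded in days.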
# Leishmania donovani = assay: Antileishmanial activity against amastigotes of Leishmania donovani MHOM/SD/62/IS-CL2D; format: functional, organism-based
# How it was run: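 Axenic amastigotes of L. donovani MHOM/SD/62/IS-CL2D; IC50 taken as the average of at least two determinations.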
# [3] = Selectivity index, ratio of IC50 for rat L6 cells to IC50 for amastigotes of Leishmania donovani; format: toxicity, cell-based; settings: read-out: Ratio IC50
# How it was run: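 SI = IC50 in rat L6 myoblasts / IC50 against L. donovani MHOM/SD/62/IS-CL2D axenic amastigotes. The amastigote IC50 is the average of at least two determinations; the L6 IC50 is the average of duplicates.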
# [4] = Selectivity index, ratio of IC50 for rat L6 cells to IC50 for chloroquine-resistant Plasmodium falciparum K1; format: toxicity, cell-based; settings: read-out: Ratio IC50
# How it was run: (§3)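 SI = IC50 in rat L6 myoblasts / IC50 against the parasite (T. b. rhodesiense STIB900 or P. falciparum K1). Each IC50 is the average of duplicate determinations.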
# Plasmodium falciparum = assay: Antiplasmodial activity against chloroquine-resistant Plasmodium falciparum K1; format: functional, organism-based
# How it was run: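 Chloroquine-resistant K1 strain tested in vitro. IC50 is the average of duplicate determinations.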
# [5] = Selectivity index, ratio of IC50 for rat L6 cells to IC50 for Trypanosoma brucei rhodesiense STIB900; format: toxicity, cell-based; settings: read-out: Ratio IC50; how it was run: as §3
# [6] = tested on: Trypanosoma brucei rhodesiense; assay: Antitrypanosomal activity against Trypanosoma brucei rhodesiense STIB900 after 72 hrs by Alamar blue assay; format: functional, organism-based; settings: STIB900, 72 h
# [7] = tested on: Trypanosoma brucei rhodesiense; assay: Antitrypanosomal activity against Trypanosoma brucei rhodesiense STIB900 infected in NMRI mouse assessed as cured animal at 25 mg/kg, po administered for 4 days; format: functional, organism-based; parameters: dose 25 mg/kg; how it was run: as §1
# [8] = tested on: Trypanosoma brucei rhodesiense; assay: Antitrypanosomal activity against Trypanosoma brucei rhodesiense STIB900 infected in NMRI mouse assessed as mean survival days at 25 mg/kg, po administered for 4 days; format: functional; how it was run: as §2
SMILES,Activity [1],IC50 (L6) [µM],MSD [2] [days],IC50 (Leishmania donovani) [µM],selectivity ratio [3],selectivity ratio [4],IC50 (Plasmodium falciparum) [µM],selectivity ratio [5],IC50 [6] [µM],Activity [7],MSD [8] [days]
N=C(N)c1cccc(COc2c(Cl)cc(C(=N)N)cc2Cl)c1,inactive,0.57,27.5,6.51,< 1,3,0.185,57,0.01,,
N=C(N)c1ccc(COc2c(Br)cc(C(=N)N)cc2Br)cc1,inactive,21.5,30,4.09,5,849,0.025,1260,0.017,,
COc1cc(C(=N)N)cc(OC)c1OCc1ccc(C(=N)N)cc1.Cl.Cl,inactive,209,15,> 100,< 2,1180,0.177,1910,0.11,,
COc1cc(C(=N)N)cc(OC)c1OCc1cccc(C(=N)N)c1.Cl.Cl,inactive,96,16.25,> 100,< 1,416,0.231,524,0.183,,
COc1cc(/C(N)=N/O)cc(Br)c1OCc1cccc(/C(N)=N/O)c1.Cl.Cl,,28.9,,> 100,< 1,< 3,> 10.4,< 1,87.9,inactive,31.75
COc1cc(/C(N)=N/O)cc(OC)c1OCc1cccc(/C(N)=N/O)c1.Cl.Cl,,70.7,,> 100,< 1,< 6,> 11.5,< 1,157,inactive,16.5
Cl.Cl.N/C(=N\O)c1cccc(COc2ccc(/C(N)=N/O)cc2Br)c1,,4.39,,> 100,< 1,< 1,5.8,< 1,14.7,inactive,12.75
N=C(N)c1ccc(COc2ccc(C(=N)N)cc2)cc1,inactive,6.96,22.5,8.77,< 14,89,0.078,77,0.091,,
CO/N=C(\N)c1cccc(COc2ccc(/C(N)=N/OC)cc2Br)c1.Cl.Cl,,99.4,,5.66,17,< 10,> 9.96,1,79.1,Active,>60
Cl.Cl.N/C(=N\O)c1cccc(COc2c(I)cc(/C(N)=N/O)cc2I)c1,,15.8,,6.63,2,2.14,7.38,1,13.6,inactive,5.75
N=C(N)c1cccc(COc2c(Br)cc(C(=N)N)cc2Br)c1,inactive,4.7,>35.25,3.37,1,39,0.12,1270,0.004,,
N=C(N)c1ccc(COc2c(Cl)cc(C(=N)N)cc2Cl)cc1,inactive,28.5,30.25,6.4,4,2020,0.014,1170,0.024,,
N=C(N)c1ccc(COc2ccc(C(=N)N)cc2Br)cc1,inactive,4.99,29,2.02,2,1250,0.004,322,0.016,,
COc1cc(C(=N)N)cc(I)c1OCc1cccc(C(=N)N)c1.Cl,inactive,18.6,35.75,6.01,3,760,0.0245,6210,0.003,,
Cl.Cl.N=C(N)c1cccc(COc2ccc(C(=N)N)cc2[N+](=O)[O-])c1,inactive,10.8,23.25,11.3,< 1,592,0.018,324,0.034,,
N=C(N)c1ccc(COc2cccc(C(=N)N)c2)cc1,inactive,19.3,19,42.1,< 1,99,0.195,694,0.028,,
Cl.Cl.N/C(=N\O)c1cccc(COc2ccc(/C(N)=N/O)cc2I)c1,,4.73,,> 50,< 1,< 1,7.31,< 1,50.2,inactive,20
CO/N=C(\N)c1cccc(COc2ccc(/C(N)=N/OC)cc2Cl)c1.Cl.Cl.Cl,,89.6,,> 100,< 1,< 9,> 10.2,3,26.1,inactive,29.25
COc1cc(C(=N)N)cc(Br)c1OCc1cccc(C(=N)N)c1.Cl.Cl,inactive,21.6,>45.75,11.4,< 2,747,0.0289,4070,0.005,,
CO/N=C(\N)c1cccc(COc2c(I)cc(/C(N)=N/OC)cc2I)c1.Cl.Cl,,27.5,,44.2,< 1,< 4,> 7.1,1,26.3,inactive,19.75
COc1cc(/C(N)=N/O)cc(I)c1OCc1cccc(/C(N)=N/O)c1.Cl.Cl,,32.1,,> 94.5,< 1,< 3,> 9.45,< 1,38.7,inactive,20.5
N=C(N)c1cccc(COc2ccc(C(=N)N)cc2Cl)c1,inactive,13.9,24.5,2.91,5,275,0.051,1900,0.007,,
Cl.Cl.N/C(=N\O)c1ccc(COc2ccc(/C(N)=N/O)cc2Br)cc1,,6.6,,> 100,< 1,< 1,> 11.1,< 1,24,inactive,28.75
